Reference: ChEMBL document CHEMBL4014269, “Antibacterial and Hypoglycemic Diterpenoids from Salvia chamaedryoides” (J Nat Prod, 2017)
≈ marks a conversion by molar mass, not a printed value. Calls of active or inactive are those of the source. The calls are words filed in the database; no cut-off is given here.

Tests used:
[1] = system: Staphylococcus aureus; test: Antibacterial activity against methicillin-resistant Staphylococcus aureus isolate MB 9 after 24 hrs by microdilution assay; type: functional; conditions: isolate MB 9, 24 h
Method in brief: (§1)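 Clinical isolates from various clinical specimens, identified by standard procedures and kept in a hospital microbiology laboratory collection. The MIC was read by broth microdilution, following a method described in earlier work.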

[2] = system: Staphylococcus aureus; test: Antibacterial activity against methicillin-resistant Staphylococcus aureus isolate MB 10 after 24 hrs by microdilution assay; type: functional; conditions: isolate MB 10, 24 h; method in brief: as §1
[3] = system: Staphylococcus aureus; test: Antibacterial activity against methicillin-resistant Staphylococcus aureus isolate MB 18 after 24 hrs by microdilution assay; type: functional; conditions: isolate MB 18, 24 h; method in brief: as §1
[4] = system: Staphylococcus aureus; test: Antibacterial activity against methicillin-sensitive Staphylococcus aureus isolate MB 21 after 24 hrs by microdilution assay; type: functional; conditions: isolate MB 21, 24 h
Method in brief: (§2)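 Clinical isolates from a hospital microbiology collection, identified by standard procedures; MICs by broth microdilution.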

[5] = system: Staphylococcus epidermidis; test: Antibacterial activity against methicillin-resistant Staphylococcus epidermidis isolate MB 20 after 24 hrs by microdilution assay; type: functional; conditions: isolate MB 20, 24 h; method in brief: as §1
[6] = system: Staphylococcus epidermidis; test: Antibacterial activity against methicillin-resistant Staphylococcus epidermidis isolate MB 26 after 24 hrs by microdilution assay; type: functional; conditions: isolate MB 26, 24 h; method in brief: as §1
[7] = system: Staphylococcus epidermidis; test: Antibacterial activity against methicillin-resistant Staphylococcus epidermidis isolate MB 64 after 24 hrs by microdilution assay; type: functional; conditions: isolate MB 64, 24 h; method in brief: as §1
[8] = system: Staphylococcus epidermidis; test: Antibacterial activity against methicillin-sensitive Staphylococcus epidermidis isolate MB 65 after 24 hrs by microdilution assay; type: functional; conditions: isolate MB 65, 24 h; method in brief: as §2
[9] = system: Enterococcus faecalis; test: Antibacterial activity against vancomycin-resistant Enterococcus faecalis isolate MB 1 after 24 hrs by microdilution assay; type: functional; conditions: isolate MB 1, 24 h; method in brief: as §1
[10] = system: Enterococcus faecalis; test: Antibacterial activity against Enterococcus faecalis isolate MB 3 after 24 hrs by microdilution assay; type: functional; conditions: isolate MB 3, 24 h; method in brief: as §2
[11] = system: Enterococcus faecalis; test: Antibacterial activity against vancomycin-resistant Enterococcus faecalis isolate MB 49 after 24 hrs by microdilution assay; type: functional; conditions: isolate MB 49, 24 h; method in brief: as §1
[12] = system: Enterococcus faecalis; test: Antibacterial activity against vancomycin-resistant Enterococcus faecalis isolate MB 51 after 24 hrs by microdilution assay; type: functional; conditions: isolate MB 51, 24 h; method in brief: as §1
[13] = system: Enterococcus faecium; test: Antibacterial activity against vancomycin-resistant Enterococcus faecium isolate MB 2 after 24 hrs by microdilution assay; type: functional; conditions: isolate MB 2, 24 h; method in brief: as §1
[14] = system: Enterococcus faecium; test: Antibacterial activity against vancomycin-resistant Enterococcus faecium isolate MB 23 after 24 hrs by microdilution assay; type: functional; conditions: isolate MB 23, 24 h; method in brief: as §1
[15] = system: Enterococcus faecium; test: Antibacterial activity against vancomycin-resistant Enterococcus faecium isolate MB 50 after 24 hrs by microdilution assay; type: functional; conditions: isolate MB 50, 24 h; method in brief: as §1
[16] = system: Enterococcus faecium; test: Antibacterial activity against Enterococcus faecium isolate MB 55 after 24 hrs by microdilution assay; type: functional; conditions: isolate MB 55, 24 h; method in brief: as §1
[17] = system: Escherichia coli; test: Antibacterial activity against Escherichia coli isolate MB 123 after 24 hrs by microdilution assay; type: functional; method in brief: as §1
[18] = system: Proteus mirabilis; test: Antibacterial activity against Proteus mirabilis isolate MB 14 after 24 hrs by microdilution assay; type: functional; method in brief: as §1
[19] = system: Moraxella catarrhalis; test: Antibacterial activity against Moraxella catarrhalis isolate MB 15 after 24 hrs by microdilution assay; type: functional; method in brief: as §1
[20] = system: Klebsiella pneumoniae; test: Antibacterial activity against Klebsiella pneumoniae isolate MB 11 after 24 hrs by microdilution assay; type: functional; method in brief: as §1
[21] = system: Candida albicans; test: Antifungal activity against Candida albicans isolate MB 31 after 48 hrs by microdilution assay; type: functional; method in brief: as §1
[22] = system: Nakaseomyces glabratus; test: Antifungal activity against Candida glabrata isolate MB 8 after 48 hrs by microdilution assay; type: functional; method in brief: as §1
[23] = target: alpha-glucosidase (Saccharomyces cerevisiae); test: Inhibition of alpha-glucosidase (Saccharomyces cerevisiae) using 4-nitrophenyl alpha-D-glucopyranoside as substrate after 10 mins
[24] = target: Alpha-amylase (Sus scrofa); test: Inhibition of alpha-amylase (hog pancreas) using starch as substrate preincubated for 10 mins followed by substrate addition measured after 10 mins by dinitrosalicylic acid color reagent based assay

In the case of CC(=O)O[C@H](C[C@@]1(C)[C@H](C)[C@H](O[C@@H]2O[C@H](CO)[C@@H](O)C(=O)[C@H]2O)C[C@@]23COC(=O)C2=CCC[C@@H]31)c1ccoc1, the MIC [1] is reported as greater than 128 µg/mL, the MIC [2] is reported as greater than 128 µg/mL and the MIC [3] is reported as greater than 128 µg/mL. It also gave an MIC [4] greater than 128 µg/mL, an MIC [5] greater than 128 µg/mL and an MIC [6] greater than 128 µg/mL. For the same compound, the MIC [7] was greater than 128 µg/mL, the MIC [8] was greater than 128 µg/mL and the MIC [9] was 234 µM. For the same compound, the MIC [10] was 117 µM, the MIC [11] was 234 µM and the MIC [12] was 117 µM. The MIC [13] was 234 µM (≈ 128 µg/mL), the MIC [14] was greater than 128 µg/mL and the MIC [15] was 234 µM. For the same compound, the MIC [16] was greater than 128 µg/mL, the Activity [17] was “inactive” and the Activity [18] was “inactive”. For the same compound, the Activity [19] was “inactive”, the Activity [20] was “inactive” and the Activity [21] was “inactive”. The Activity [22] was “inactive”.
In the case of O=C1OCC=C1[C@H]1CCc2ccc3c(c2C1)[C@H](c1ccoc1)OC3=O, the MIC [1] is reported as greater than 128 µg/mL, the MIC [2] is reported as greater than 128 µg/mL and the MIC [3] is reported as greater than 128 µg/mL. The MIC [4] was greater than 128 µg/mL, the MIC [5] was greater than 128 µg/mL and the MIC [6] was greater than 128 µg/mL. For the same compound, the MIC [7] was greater than 128 µg/mL, the MIC [8] was greater than 128 µg/mL and the MIC [9] was greater than 128 µg/mL. The MIC [10] was greater than 128 µg/mL, the MIC [11] was greater than 128 µg/mL and the MIC [12] was greater than 128 µg/mL. It also gave an MIC [13] of 381 µM (≈ 128 µg/mL), an MIC [14] of 381 µM and an MIC [15] of 381 µM. The MIC [16] was 381 µM, the Activity [17] was “inactive” and the Activity [18] was “inactive”. For the same compound, the Activity [19] was “inactive”, the Activity [20] was “inactive” and the Activity [21] was “inactive”. The Activity [22] was “inactive”.
Work on C[C@]12C[C@H](c3ccoc3)OC(=O)[C@@]1(O)[C@@H](O)C[C@@]13COC(=O)C1=CC[C@@H](O)[C@@H]32 yielded an IC50 [23] of 113.2 µg/mL (≈ 290 µM) and an IC50 [24] of 238.1 µg/mL (≈ 610 µM).
In the case of C[C@]12C[C@H](c3ccoc3)OC(=O)[C@@H]1[C@H](O)C[C@]13COC(=O)C1=CC=C[C@@H]32, the MIC [1] is reported as greater than 128 µg/mL, the MIC [2] is reported as greater than 128 µg/mL and the MIC [3] is reported as greater than 128 µg/mL. The MIC [4] was greater than 128 µg/mL, the MIC [5] was greater than 128 µg/mL and the MIC [6] was greater than 128 µg/mL. It also gave an MIC [7] greater than 128 µg/mL, an MIC [8] greater than 128 µg/mL and an MIC [9] greater than 128 µg/mL. It also gave an MIC [10] greater than 128 µg/mL, an MIC [11] greater than 128 µg/mL and an MIC [12] greater than 128 µg/mL. The MIC [13] was 359 µM (≈ 128 µg/mL), the MIC [14] was greater than 128 µg/mL and the MIC [15] was 359 µM. For the same compound, the MIC [16] was greater than 128 µg/mL, the Activity [17] was “inactive” and the Activity [18] was “inactive”. The Activity [19] was “inactive”, the Activity [20] was “inactive” and the Activity [21] was “inactive”. For the same compound, the Activity [22] was “inactive”.
Work on CC(C)c1cc2c(c(O)c1O)[C@@]13CCCC(C)(C)[C@@H]1[C@H](OC3=O)C2=O yielded an MIC [1] greater than 128 µg/mL, an MIC [2] greater than 128 µg/mL and an MIC [3] greater than 128 µg/mL. It also gave an MIC [4] greater than 128 µg/mL, an MIC [5] greater than 128 µg/mL and an MIC [6] greater than 128 µg/mL. It also gave an MIC [7] greater than 128 µg/mL, an MIC [8] greater than 128 µg/mL and an MIC [9] of 186 µM. For the same compound, the MIC [10] was 93 µM, the MIC [11] was 186 µM and the MIC [12] was 93 µM. For the same compound, the MIC [13] was 186 µM (≈ 64.1 µg/mL), the MIC [14] was 93 µM and the MIC [15] was 93 µM. The MIC [16] was 186 µM, the Activity [17] was “inactive” and the Activity [18] was “inactive”. The Activity [19] was “inactive”, the Activity [20] was “inactive” and the Activity [21] was “inactive”. The Activity [22] was “inactive”.
C[C@]12C[C@H](c3ccoc3)OC(=O)[C@@]1(O)[C@H](O)C[C@@]13COC(=O)C1=CCC[C@@H]32 gave an MIC [1] greater than 128 µg/mL, an MIC [2] greater than 128 µg/mL and an MIC [3] greater than 128 µg/mL. It also gave an MIC [4] greater than 128 µg/mL, an MIC [5] greater than 128 µg/mL and an MIC [6] greater than 128 µg/mL. The MIC [7] was greater than 128 µg/mL, the MIC [8] was greater than 128 µg/mL and the MIC [9] was greater than 128 µg/mL. For the same compound, the MIC [10] was greater than 128 µg/mL, the MIC [11] was greater than 128 µg/mL and the MIC [12] was greater than 128 µg/mL. For the same compound, the MIC [13] was 342 µM (≈ 128 µg/mL), the MIC [14] was 342 µM and the MIC [15] was greater than 128 µg/mL. For the same compound, the MIC [16] was 342 µM, the Activity [17] was “inactive” and the Activity [18] was “inactive”. For the same compound, the Activity [19] was “inactive”, the Activity [20] was “inactive” and the Activity [21] was “inactive”. The Activity [22] was “inactive”.
C[C@]12C[C@H](c3ccoc3)OC(=O)[C@@H]1[C@H](O)C[C@@]13COC(=O)C1=CC=C[C@H]32 was tested, and the IC50 [24] was 53.5 µg/mL (≈ 150 µM).
C[C@]12C[C@H](c3ccoc3)OC(=O)[C@]1(O)[C@H](O)C[C@@]13COC(=O)C1=CCC[C@@H]32 showed an MIC [1] greater than 128 µg/mL, an MIC [2] greater than 128 µg/mL and an MIC [3] greater than 128 µg/mL. It also gave an MIC [4] greater than 128 µg/mL, an MIC [5] greater than 128 µg/mL and an MIC [6] greater than 128 µg/mL. It also gave an MIC [7] greater than 128 µg/mL, an MIC [8] greater than 128 µg/mL and an MIC [9] of 171 µM. It also gave an MIC [10] of 342 µM, an MIC [11] of 171 µM and an MIC [12] of 85.5 µM. It also gave an MIC [13] of 171 µM (≈ 64.1 µg/mL), an MIC [14] of 342 µM and an MIC [15] of 171 µM. The MIC [16] was 342 µM, the Activity [17] was “inactive” and the Activity [18] was “inactive”. For the same compound, the Activity [19] was “inactive”, the Activity [20] was “inactive” and the Activity [21] was “inactive”. For the same compound, the Activity [22] was “inactive”.
In the case of C[C@@]12/C=C/C=C\C3=C(COC3=O)C[C@@H](O)[C@H]1C(=O)O[C@@H](c1ccoc1)C2, the MIC [1] is reported as greater than 128 µg/mL, the MIC [2] is reported as greater than 128 µg/mL and the MIC [3] is reported as greater than 128 µg/mL. The MIC [4] was greater than 128 µg/mL, the MIC [5] was greater than 128 µg/mL and the MIC [6] was greater than 128 µg/mL. For the same compound, the MIC [7] was greater than 128 µg/mL, the MIC [8] was greater than 128 µg/mL and the MIC [9] was 180 µM. The MIC [10] was 89.9 µM, the MIC [11] was 180 µM and the MIC [12] was 89.9 µM. For the same compound, the MIC [13] was 89.9 µM (≈ 32 µg/mL), the MIC [14] was 180 µM and the MIC [15] was 180 µM. For the same compound, the MIC [16] was 89.9 µM, the Activity [17] was “inactive” and the Activity [18] was “inactive”. For the same compound, the Activity [19] was “inactive”, the Activity [20] was “inactive” and the Activity [21] was “inactive”. For the same compound, the Activity [22] was “inactive”.
